Calls of active or inactive are those of the source. The calls are words filed in the database; no cut-off is given here.

The results in this text go back to ChEMBL document CHEMBL1955838, “Asymmetric synthesis and evaluation of a hydroxyphenylamide voltage-gated sodium channel blocker in human prostate cancer xenografts” (Bioorg Med Chem, 2012).

The target in data set [1] is Sodium channel protein type 9 subunit alpha (Homo sapiens, UniProt Q15858). The data set is described as follows: Inhibition of human voltage-gated sodium channel 1.7 expressed in HEK293 cells assessed as changes in membranre potential after 45 mins by FRET analysis.
Sodium channel protein type 9 subunit alpha, sequence (Q15858 whole entry): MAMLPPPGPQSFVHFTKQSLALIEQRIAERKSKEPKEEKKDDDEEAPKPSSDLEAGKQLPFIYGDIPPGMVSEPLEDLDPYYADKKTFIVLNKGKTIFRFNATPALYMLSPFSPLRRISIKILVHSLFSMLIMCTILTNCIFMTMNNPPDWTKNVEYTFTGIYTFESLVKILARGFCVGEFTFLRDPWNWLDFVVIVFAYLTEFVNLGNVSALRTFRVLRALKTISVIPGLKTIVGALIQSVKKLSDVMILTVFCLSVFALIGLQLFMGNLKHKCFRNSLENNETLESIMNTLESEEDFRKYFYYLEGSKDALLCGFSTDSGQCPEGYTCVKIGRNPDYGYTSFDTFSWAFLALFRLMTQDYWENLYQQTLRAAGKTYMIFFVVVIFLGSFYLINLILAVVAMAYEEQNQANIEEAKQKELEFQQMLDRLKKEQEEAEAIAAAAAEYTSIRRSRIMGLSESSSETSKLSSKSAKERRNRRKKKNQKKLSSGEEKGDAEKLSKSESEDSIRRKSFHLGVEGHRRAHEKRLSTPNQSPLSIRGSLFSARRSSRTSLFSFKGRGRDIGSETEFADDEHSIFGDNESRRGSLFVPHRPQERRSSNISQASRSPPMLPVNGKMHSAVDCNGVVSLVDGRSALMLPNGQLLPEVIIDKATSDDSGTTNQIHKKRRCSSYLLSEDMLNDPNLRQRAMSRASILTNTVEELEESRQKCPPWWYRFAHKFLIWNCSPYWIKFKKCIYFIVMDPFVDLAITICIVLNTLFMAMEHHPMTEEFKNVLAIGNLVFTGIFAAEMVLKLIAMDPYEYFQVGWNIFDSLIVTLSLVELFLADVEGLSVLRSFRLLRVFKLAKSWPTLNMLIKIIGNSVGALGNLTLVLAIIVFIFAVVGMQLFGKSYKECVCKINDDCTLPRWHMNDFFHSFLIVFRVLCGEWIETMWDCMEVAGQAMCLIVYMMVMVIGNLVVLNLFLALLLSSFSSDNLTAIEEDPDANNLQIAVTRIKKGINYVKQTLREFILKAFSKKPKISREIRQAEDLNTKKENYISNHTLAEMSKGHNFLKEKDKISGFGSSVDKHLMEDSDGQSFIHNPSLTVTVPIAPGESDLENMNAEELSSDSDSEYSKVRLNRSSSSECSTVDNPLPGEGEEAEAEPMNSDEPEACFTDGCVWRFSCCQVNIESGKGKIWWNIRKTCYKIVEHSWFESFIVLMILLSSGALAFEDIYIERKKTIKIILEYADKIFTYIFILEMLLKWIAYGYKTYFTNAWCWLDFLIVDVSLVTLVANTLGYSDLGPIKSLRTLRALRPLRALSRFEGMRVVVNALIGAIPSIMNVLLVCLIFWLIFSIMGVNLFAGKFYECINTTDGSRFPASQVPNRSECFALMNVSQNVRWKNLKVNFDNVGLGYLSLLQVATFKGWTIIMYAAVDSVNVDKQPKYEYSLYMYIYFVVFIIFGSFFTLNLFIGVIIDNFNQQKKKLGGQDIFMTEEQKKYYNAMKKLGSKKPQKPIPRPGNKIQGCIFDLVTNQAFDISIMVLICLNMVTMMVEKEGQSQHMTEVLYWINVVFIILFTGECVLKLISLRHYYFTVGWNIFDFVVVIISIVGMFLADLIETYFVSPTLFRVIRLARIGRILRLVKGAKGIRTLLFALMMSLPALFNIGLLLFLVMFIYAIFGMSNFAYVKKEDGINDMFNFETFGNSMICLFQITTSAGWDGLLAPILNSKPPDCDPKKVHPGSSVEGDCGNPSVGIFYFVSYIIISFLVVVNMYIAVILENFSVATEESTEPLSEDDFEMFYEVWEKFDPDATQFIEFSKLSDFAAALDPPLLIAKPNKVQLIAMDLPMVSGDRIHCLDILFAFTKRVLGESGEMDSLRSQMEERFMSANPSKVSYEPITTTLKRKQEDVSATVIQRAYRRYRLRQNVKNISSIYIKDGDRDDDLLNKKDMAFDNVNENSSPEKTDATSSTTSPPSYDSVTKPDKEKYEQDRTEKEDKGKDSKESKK
The target of data set [2] is Sodium channel protein type 2 subunit alpha (Homo sapiens) (UniProt Q99250). The data set is described as follows: Inhibition of human voltage-gated sodium channel 1.2-mediated current expressed in HEK293 cells at -60 to +10 mV holding poteinitial at 1 uM after 5 mins by patch clamp electrophysiology. It counts as cell-based. In a few lines:
(§1)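 Whole-cell patch clamp at 20–22 °C. Pipette solution CsCl/BAPTA/MgATP, pH 7.4; bath NaCl 130 mM, pH 7.4. ≥75% series resistance compensation; cells held at −100 mV for 5 min. Currents evoked by 25 ms steps from −60 to +10 mV every 15 s. Compound from 100 mM DMSO stock, perfused 5 min, then washout. Tonic block taken as peak current with drug versus drug-free.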
A general note: The patch-clamp technique gives a direct electrical read-out from membranes.

The target is the same in data set [3]. The data set is described as follows: Inhibition of human voltage-gated sodium channel 1.2-mediated current expressed in HEK293 cells at -60 to +10 mV holding poteinitial at 10 uM after 5 mins by patch clamp electrophysiology. Type of data set: cell-based. The gist of the method: as §1
Data set [4] has the same target. Description: Reversible inhibition of human voltage-gated sodium channel 1.2-mediated current expressed in HEK293 cells at -60 to +10 mV holding poteinitial at 1 to 10 uM after 5 mins measured after drug washout by patch clamp electrophysiology. Type of data set: cell-based. The gist of the method:
as §1

For data set [5], the target named is T1, hERG (KCNH2) (Homo sapiens, UniProt Q12809). Description: Displacement of [35S]MK-0499 from human ERG at 0.3 uM after >90 mins by scintillation counting. The note with it: probe [35S]MK-0499. The gist of the method:
(§2)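 Binding to membranes from HEK-293 cells stably expressing hERG, with 0.05 nM [35S]MK-499 in NaCl/KCl/HEPES buffer pH 7.4 with Mg2+ and Ca2+, 25 °C for >90 min. Filtered on BSA-presoaked GF/C plates, then scintillation counted. Five-point half-log titration, 0.3–30 μM. Percent inhibition relative to no-competitor control and 1 μM unlabeled MK-499; triplicate.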
Background: In a radioligand displacement assay an active substance lowers the binding of a labelled ligand.

The target in data set [6] is T1, hERG (KCNH2). The data set is described as follows: Displacement of [35S]MK-0499 from human ERG at 1 uM after >90 mins by scintillation counting. The note with it: probe [35S]MK-0499. The gist of the method:
as §2

The target of data set [7] is T1, hERG (KCNH2). Description: Displacement of [35S]MK-0499 from human ERG at 3 uM after >90 mins by scintillation counting. The note with it: probe [35S]MK-0499. The gist of the method:
as §2

Data set [8] deals with T1, hERG (KCNH2). The data set is described as follows: Displacement of [35S]MK-0499 from human ERG at 10 uM after >90 mins by scintillation counting. The conditions noted are these: probe [35S]MK-0499. The gist of the method: as §2
In data set [9] the target is T1, hERG (KCNH2). Description: Displacement of [35S]MK-0499 from human ERG at 30 uM after >90 mins by scintillation counting. The note with it: probe [35S]MK-0499. The gist of the method:
as §2

The subject of the next data set is CWR22R. Description: (§3) Cytotoxicity against human CWR22Rv1 cells assessed as cell death at 25 uM after 24 hrs by propidium iodide staining-based FACS analysis. It counts as functional. In a few lines: (§4)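 CWR22Rv1 cells seeded at 300,000/well in RPMI 1640 with 10% FBS, 2.5 mM L-glutamine and penicillin-streptomycin at 37 °C, 5% CO2, then switched to serum-free RPMI overnight. Compounds from DMSO stock diluted in serum-free RPMI, applied in triplicate. After treatment, cells trypsinized, fixed in 70% ethanol, RNase-treated (5 μg/mL), stained with propidium iodide (50 μg/mL), DNA content read by flow cytometry.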

Data set [10] in a line: Cytotoxicity against human CWR22Rv1 cells assessed as cell death at 25 uM after 72 hrs by propidium iodide staining-based FACS analysis. It counts as functional, CWR22R. In a few lines:
as §4
Background: In flow cytometry, cells or beads pass a laser one at a time.

Data set [11] relates to PC-3. The data set is described as follows: Antitumor activity against human PC3 cells xenografted in athymic BALB/c nude mouse assessed as reduction in tumor volume at 10 mg/kg, ip qd administered every other day for 24 days. It counts as functional. Also on record: scale not given: the % may be the effect or the level left. The note with it: route intraperitoneal. The gist of the method:
(§5)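 Male athymic nude mice (18–22 g) given 3 × 10^6 PC3 cells subcutaneously in right axillary region; randomized one week later into four groups of 6. Compound from DMSO stock diluted in PEG 400/PBS (1:1), given ip once every other day; vehicle control group. Tumor size by caliper, volume = length × width × height/2. One-way ANOVA or ANOVA on ranks with Tukey/Dunn post hoc; mean ± S.E.M.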

Data set [12] deals with PC-3. The data set is described as follows: Antitumor activity against human PC3 cells xenografted in athymic BALB/c nude mouse assessed as reduction in tumor volume at 10 mg/kg, ip qd administered every other day for 24 days measured on day 15. Type of data set: functional, organism-based. Also on record: dose 10 mg/kg. In a few lines:
as §5

Data set [13] is described as follows: as §3. It counts as functional, CWR22R. The gist of the method: as §4

T1 sequence (Q12809 whole entry): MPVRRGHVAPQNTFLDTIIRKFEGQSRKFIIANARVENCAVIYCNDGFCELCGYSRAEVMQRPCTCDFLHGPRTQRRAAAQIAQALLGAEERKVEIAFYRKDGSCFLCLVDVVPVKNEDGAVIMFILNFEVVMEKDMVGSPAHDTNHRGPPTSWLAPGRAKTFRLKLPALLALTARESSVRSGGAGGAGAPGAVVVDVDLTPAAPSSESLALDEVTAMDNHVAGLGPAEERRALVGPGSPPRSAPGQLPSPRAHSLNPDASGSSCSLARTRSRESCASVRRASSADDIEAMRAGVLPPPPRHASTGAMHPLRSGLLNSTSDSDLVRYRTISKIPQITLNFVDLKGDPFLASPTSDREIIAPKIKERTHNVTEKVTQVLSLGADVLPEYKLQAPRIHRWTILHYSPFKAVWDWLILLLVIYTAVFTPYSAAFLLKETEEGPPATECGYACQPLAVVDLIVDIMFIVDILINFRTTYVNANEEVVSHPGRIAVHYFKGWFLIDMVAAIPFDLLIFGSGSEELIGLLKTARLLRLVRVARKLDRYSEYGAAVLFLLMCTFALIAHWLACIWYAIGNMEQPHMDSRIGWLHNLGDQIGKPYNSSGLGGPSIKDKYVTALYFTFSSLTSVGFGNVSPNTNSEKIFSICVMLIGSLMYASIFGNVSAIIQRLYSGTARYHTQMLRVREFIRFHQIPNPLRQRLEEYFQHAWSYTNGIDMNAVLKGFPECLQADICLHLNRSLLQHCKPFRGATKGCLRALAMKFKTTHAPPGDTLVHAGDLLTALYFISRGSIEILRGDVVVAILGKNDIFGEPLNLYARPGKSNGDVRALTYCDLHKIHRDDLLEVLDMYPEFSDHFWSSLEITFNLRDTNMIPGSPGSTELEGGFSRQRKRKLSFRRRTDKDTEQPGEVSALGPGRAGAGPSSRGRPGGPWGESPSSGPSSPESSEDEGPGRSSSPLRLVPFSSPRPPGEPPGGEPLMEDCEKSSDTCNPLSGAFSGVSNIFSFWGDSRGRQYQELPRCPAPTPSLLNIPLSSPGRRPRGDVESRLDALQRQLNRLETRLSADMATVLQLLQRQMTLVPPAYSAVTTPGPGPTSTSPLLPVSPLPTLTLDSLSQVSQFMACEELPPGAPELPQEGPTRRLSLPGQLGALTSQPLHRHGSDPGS
Sodium channel protein type 2 subunit alpha (Homo sapiens), sequence (Q99250 whole entry, looked up, the tested form may be a part): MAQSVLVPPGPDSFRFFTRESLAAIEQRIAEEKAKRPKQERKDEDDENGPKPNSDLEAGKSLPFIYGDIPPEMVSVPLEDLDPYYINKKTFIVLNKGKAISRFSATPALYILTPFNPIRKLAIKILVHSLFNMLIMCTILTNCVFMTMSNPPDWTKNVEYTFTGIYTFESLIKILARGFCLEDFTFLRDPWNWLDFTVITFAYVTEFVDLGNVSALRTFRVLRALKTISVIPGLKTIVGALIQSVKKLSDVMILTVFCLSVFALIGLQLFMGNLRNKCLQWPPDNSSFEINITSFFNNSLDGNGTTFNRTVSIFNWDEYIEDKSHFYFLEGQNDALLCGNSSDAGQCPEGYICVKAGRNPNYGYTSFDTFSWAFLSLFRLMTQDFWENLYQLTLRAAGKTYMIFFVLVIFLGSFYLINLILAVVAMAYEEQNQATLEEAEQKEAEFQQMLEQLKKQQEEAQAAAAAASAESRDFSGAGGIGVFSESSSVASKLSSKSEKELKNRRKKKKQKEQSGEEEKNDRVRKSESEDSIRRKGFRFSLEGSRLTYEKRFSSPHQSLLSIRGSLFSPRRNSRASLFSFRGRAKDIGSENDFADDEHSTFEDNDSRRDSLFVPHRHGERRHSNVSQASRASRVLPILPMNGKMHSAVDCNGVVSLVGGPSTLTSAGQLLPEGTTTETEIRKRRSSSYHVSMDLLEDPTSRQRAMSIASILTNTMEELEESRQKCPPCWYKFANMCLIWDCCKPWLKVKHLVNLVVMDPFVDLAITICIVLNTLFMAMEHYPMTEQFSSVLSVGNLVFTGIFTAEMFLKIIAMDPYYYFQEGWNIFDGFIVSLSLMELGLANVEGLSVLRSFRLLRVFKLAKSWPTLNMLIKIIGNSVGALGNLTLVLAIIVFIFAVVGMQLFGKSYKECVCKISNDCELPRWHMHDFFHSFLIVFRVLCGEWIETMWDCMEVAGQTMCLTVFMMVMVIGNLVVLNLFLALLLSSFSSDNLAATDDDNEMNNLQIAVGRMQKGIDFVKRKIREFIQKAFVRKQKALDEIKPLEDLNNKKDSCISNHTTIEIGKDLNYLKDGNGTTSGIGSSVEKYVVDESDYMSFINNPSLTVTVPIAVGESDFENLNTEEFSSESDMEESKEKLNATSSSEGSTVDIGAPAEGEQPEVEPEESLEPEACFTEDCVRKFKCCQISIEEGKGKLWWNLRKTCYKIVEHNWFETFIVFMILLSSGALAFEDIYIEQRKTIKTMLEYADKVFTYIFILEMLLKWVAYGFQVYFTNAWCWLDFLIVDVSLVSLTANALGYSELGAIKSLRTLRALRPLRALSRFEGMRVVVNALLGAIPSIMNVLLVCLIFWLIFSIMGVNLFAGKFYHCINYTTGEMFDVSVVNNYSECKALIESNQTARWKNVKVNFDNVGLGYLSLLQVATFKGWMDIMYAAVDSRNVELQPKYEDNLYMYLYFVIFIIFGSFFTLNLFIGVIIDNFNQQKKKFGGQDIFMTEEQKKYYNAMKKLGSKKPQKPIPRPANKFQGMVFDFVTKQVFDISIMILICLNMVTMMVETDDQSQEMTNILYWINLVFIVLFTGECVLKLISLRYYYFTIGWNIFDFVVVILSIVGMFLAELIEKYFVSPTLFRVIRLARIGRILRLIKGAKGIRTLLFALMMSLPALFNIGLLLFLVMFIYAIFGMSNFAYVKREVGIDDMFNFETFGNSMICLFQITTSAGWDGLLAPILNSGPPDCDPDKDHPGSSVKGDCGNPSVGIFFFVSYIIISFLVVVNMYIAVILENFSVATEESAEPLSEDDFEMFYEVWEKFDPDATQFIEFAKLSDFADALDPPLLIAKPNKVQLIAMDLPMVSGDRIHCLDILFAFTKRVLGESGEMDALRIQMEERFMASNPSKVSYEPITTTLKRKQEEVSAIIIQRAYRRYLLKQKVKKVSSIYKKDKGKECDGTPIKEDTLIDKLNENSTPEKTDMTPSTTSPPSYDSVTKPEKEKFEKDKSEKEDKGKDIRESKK

On to `CCCCCCCC(O)(C(N)=O)c1cccc(Cl)c1` (racemic), for which, in [1], the IC50 (in general, the concentration that inhibits the measured activity by half) is 1.81 µM. Besides, the figures for the inhibition in [2] and in data set [3] were 31.9% and 87%, respectively. In [4], the inhibition (as a rule, how much of the control response was suppressed) is “Active”. Also, the inhibition at […], 0.3 µM at hERG (KCNH2) [5] amounted to 15%. The same molecule displayed an inhibition at […], 1 µM at hERG (KCNH2) [6] of 17%. Besides, on hERG (KCNH2) [7], the inhibition at […], 3 µM is 15%. Further, at hERG (KCNH2) [8], the inhibition at […], 10 µM came to 51%. The molecule further gave an inhibition at […], 30 µM at hERG (KCNH2) [9] of 78%. For the same molecule, the result in the data set on CWR22R and in the data set with PC-3 [12] was Active. For the same molecule, the Activity in [10] was found to be 25%; in the data set with PC-3 [11], 62%.
Turning to `CCCCCCC[C@@](O)(C(N)=O)c1cccc(Cl)c1`, the inhibition in [2] is 34.9%; in data set [3], 91.5%. Moreover, the inhibition result in [4] is “Active”. Moreover, the outcome in the data set on CWR22R and in the data set with PC-3 [12] was Active. Further, the Activity in [10] is 40%; in the data set on PC-3 [11], 62%.
For the molecule `CCCCCCC[C@](O)(C(N)=O)c1cccc(Cl)c1`, the inhibition is 67.4% in data set [2] and 94.3% in data set [3]. Besides, in [4], the inhibition result is “Active”. In addition, the figures for the Activity (in data set [13]; in data set [10]; with PC-3 [11]) were 25%, 60% and 62%, respectively. The outcome in the data set with PC-3 [12] was Active.
